Reference: ChEMBL document CHEMBL4024803, “New Steroidal 4-Aminoquinolines Antagonize Botulinum Neurotoxin Serotype A in Mouse Embryonic Stem Cell Derived Motor Neurons in Postintoxication Model” (J Med Chem, 2018)

Legend:
Mus musculus [1] = test: Half life in mouse at 600 mg/kg, po by UPLC-MS/MS method; format: ADME, organism-based; settings: in vivo
Procedure, shortened: (§1)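 Single oral dose (400 mg/kg, 7 mice; 600 mg/kg, 6 mice), dissolved in DMSO and suspended in 0.5% hydroxyethylcellulose–0.1% Tween 80. Blood taken by cardiac puncture under chloroform, one mouse per time point, 15–120 min. Serum proteins precipitated with 2 volumes acetonitrile; analysed by UPLC-MS/MS against blank human serum calibration. Half-life read from the concentration–time curve.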

Liver [2] = test: Half life in mouse liver microsomes; format: ADME, microsome
Procedure, shortened: (§2)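 Substrate-depletion assay: compound incubated with human or mouse liver microsomes for 1 h at 37°C. Half-life and intrinsic clearance derived from compound loss.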

Cytochrome P450 3A4 [3] = target: T1, Cytochrome P450 3A4 (Homo sapiens, UniProt P08684); test: Inhibition of CYP3A4 (unknown origin) using BQ as substrate; format: ADME
T1 sequence (P08684 whole entry): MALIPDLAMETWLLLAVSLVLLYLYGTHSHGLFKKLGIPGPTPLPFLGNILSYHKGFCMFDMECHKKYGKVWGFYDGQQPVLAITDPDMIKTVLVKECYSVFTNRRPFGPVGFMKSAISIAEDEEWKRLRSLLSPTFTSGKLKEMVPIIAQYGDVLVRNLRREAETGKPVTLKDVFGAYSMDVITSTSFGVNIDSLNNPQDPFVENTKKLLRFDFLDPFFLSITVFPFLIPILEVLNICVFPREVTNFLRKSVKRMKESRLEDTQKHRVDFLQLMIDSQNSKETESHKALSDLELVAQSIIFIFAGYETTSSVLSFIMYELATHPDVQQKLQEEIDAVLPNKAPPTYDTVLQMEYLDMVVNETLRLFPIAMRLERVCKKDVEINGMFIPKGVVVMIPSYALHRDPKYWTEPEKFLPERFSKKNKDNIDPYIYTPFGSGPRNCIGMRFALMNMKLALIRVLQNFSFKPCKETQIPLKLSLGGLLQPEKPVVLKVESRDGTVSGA
Procedure, shortened: (§3)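 Active CYP450 enzyme incubated at 37°C for a set time with a fluorogenic probe substrate (BQ, DBF or BFC for CYP3A4; CEC for CYP2C19; AMMC for CYP2D6). IC50 derived from net fluorescent signal.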

Mus musculus [4] = test: Cmax in mouse at 400 mg/kg, po by UPLC-MS/MS method; format: ADME, organism-based; set-up: dose 400 mg/kg, route oral; settings: in vivo; procedure, shortened: as §1
[5] = Drug uptake in mouse serum at 400 mg/kg, po measured at 15 mins by UPLC-MS/MS method; format: ADME, organism-based; settings: read-out: Drug uptake; procedure, shortened: as §1
[6] = target: T2, Botulinum neurotoxin type A (Clostridium botulinum, UniProt P0DPI0); test: (§4) Inhibition of Clostridium botulinum BoNT/A holotoxin-mediated SNAP-25 cleavage in mouse HBG3 cell-derived motor neurons preincubated for 30 mins followed by intoxication measured after 4 hrs by Western blot method
[7] = target: Botulinum neurotoxin type A (Clostridium botulinum) (UniProt P0DPI0); test: as §4
Mus musculus [8] = test: Cmax in mouse at 600 mg/kg, po by UPLC-MS/MS method; format: ADME, organism-based; set-up: dose 600 mg/kg, route oral; settings: in vivo; procedure, shortened: as §1
[9] = target: Botulinum neurotoxin type A (Clostridium botulinum) (UniProt P0DPI0); test: Inhibition of Clostridium botulinum BoNT/A light chain at 20 uM using P39 as substrate preincubated for 10 mins followed by substrate addition measured after 10 mins by HPLC method relative to control
Procedure, shortened: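 Purified BoNT/A light chain (20 nM) with 0.2 mg/mL BSA in 50 mM HEPES pH 7.4, preincubated with compound for 10 min at room temperature. Cleavage fragments were separated by reversed-phase HPLC (214/280 nm). Percent inhibition was taken from fragment peak areas with vs without compound. Mean of three experiments.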

[10] = target: Botulinum neurotoxin type A (Clostridium botulinum) (UniProt P0DPI0); test: Inhibition of Clostridium botulinum BoNT/A holotoxin-mediated SNAP-25 cleavage in mouse HBG3 cell-derived motor neurons assessed as full length of SNAP-25 at 20 uM preincubated for 30 mins followed by intoxication measured after 4 hrs by Western blot method relative to control; set-up: scale not given: the % may be the effect or the level left
Cytochrome P450 3A4 [11] = target: T1, Cytochrome P450 3A4; test: Inhibition of CYP3A4 (unknown origin) using BFC as substrate; format: ADME; procedure, shortened: as §3
Mus musculus [12] = test: Time at which drug concentration stays above 3 uM in mouse at 600 mg/kg, po by UPLC-MS/MS method; format: ADME, organism-based; settings: in vivo
Procedure, shortened: (§5)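 Single oral dose in DMSO suspended in 0.5% hydroxyethylcellulose–0.1% Tween 80, given to 7 (400 mg/kg) or 6 (600 mg/kg) mice. Serum came from cardiac puncture under chloroform, one mouse per time point, 15–120 min. Acetonitrile-precipitated serum was analysed by UPLC-MS/MS against calibration in blank human serum.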

[13] = Drug uptake in mouse serum at 600 mg/kg, po measured at 90 mins by UPLC-MS/MS method; format: ADME, organism-based; settings: read-out: Drug uptake; procedure, shortened: as §1
[14] = Drug uptake in mouse serum at 400 mg/kg, po measured at 45 mins by UPLC-MS/MS method; format: ADME, organism-based; settings: read-out: Drug uptake; procedure, shortened: as §1
Plasma = test: Metabolic stability in human plasma assessed as compound remaining after 1 hr; format: ADME, cell-free
Procedure, shortened: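 Compound incubated in human plasma for 1 h at 37°C; percent remaining determined.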

[15] = Drug uptake in mouse serum at 600 mg/kg, po measured at 30 mins by UPLC-MS/MS method; format: ADME, organism-based; settings: read-out: Drug uptake; procedure, shortened: as §1
[16] = Drug uptake in mouse serum at 600 mg/kg, po measured at 45 mins by UPLC-MS/MS method; format: ADME, organism-based; settings: read-out: Drug uptake; procedure, shortened: as §1
[17] = target: T2, Botulinum neurotoxin type A; test: (§6) Inhibition of Clostridium botulinum BoNT/A light chain using P39 as substrate preincubated for 10 mins followed by substrate addition measured after 10 mins by HPLC method
[18] = target: Botulinum neurotoxin type A (Clostridium botulinum) (UniProt P0DPI0); test: as §6
[19] = Apparent permeability across basolateral to apical side in MDCK cells expressing MDR1 after 1 hr; format: ADME, cell-based, Canis lupus familiaris; settings: dog
Procedure, shortened: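 MDR1-transfected MDCK cell monolayer; compound applied to the basolateral compartment and incubated 1 h at 37°C. Apparent permeability measured in the B→A direction.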

Liver [20] = test: Intrinsic clearance in human liver microsomes after 1 hr; format: ADME, microsome; procedure, shortened: as §2
Mus musculus [21] = test: Half life in mouse at 400 mg/kg, po by UPLC-MS/MS method; format: ADME, organism-based; settings: in vivo; procedure, shortened: as §1
Mus musculus [22] = test: Tmax in mouse at 400 mg/kg, po by UPLC-MS/MS method; format: ADME, organism-based; settings: in vivo; procedure, shortened: as §5
Mus musculus [23] = test: Toxicity in mouse assessed as effect on survival at 160 mg/kg, po administered for 3 days measured after 30 days; format: organism-based; settings: in vivo, 720 h
Procedure, shortened: (§7)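 Groups of five healthy mice were dosed per os for three consecutive days, suspended in 0.5% hydroxyethylcellulose–0.1% Tween 80. Behaviour and appearance were monitored twice daily for 30 days, with survival assessed at 30 days. Non-toxic was defined as all 5 surviving with normal appearance and behaviour.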

[24] = Solubility of the compound at pH 7.4 by light scattering-based laser nephelometric method; format: physicochemical; settings: buffer
Procedure, shortened: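 Solubility measured by laser nephelometry (light scattering), pH 7.4, n=3.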

Mus musculus [25] = test: Drug metabolism in mouse assessed as M+32 metabolite formation at 400 to 600 mg/kg, po by UPLC-MS/MS method; format: ADME, organism-based; settings: in vivo
[26] = Distribution co-efficient, log D of the compound at pH 1 by reversed-phase thin-layer chromatographic method; format: physicochemical; settings: buffer
Procedure, shortened: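 Reversed-phase thin-layer chromatography at pH 1, mobile phase MeOH/HCl (70/30).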

[27] = Drug uptake in mouse serum at 600 mg/kg, po measured at 60 mins by UPLC-MS/MS method; format: ADME, organism-based; settings: read-out: Drug uptake; procedure, shortened: as §1
Cytochrome P450 2C19 = Cytochrome P450 2C19 (Homo sapiens, UniProt P33261); test: Inhibition of CYP2C19 (unknown origin) using CEC as substrate; format: ADME; procedure, shortened: as §3
Cytochrome P450 2C19, sequence (P33261 whole entry): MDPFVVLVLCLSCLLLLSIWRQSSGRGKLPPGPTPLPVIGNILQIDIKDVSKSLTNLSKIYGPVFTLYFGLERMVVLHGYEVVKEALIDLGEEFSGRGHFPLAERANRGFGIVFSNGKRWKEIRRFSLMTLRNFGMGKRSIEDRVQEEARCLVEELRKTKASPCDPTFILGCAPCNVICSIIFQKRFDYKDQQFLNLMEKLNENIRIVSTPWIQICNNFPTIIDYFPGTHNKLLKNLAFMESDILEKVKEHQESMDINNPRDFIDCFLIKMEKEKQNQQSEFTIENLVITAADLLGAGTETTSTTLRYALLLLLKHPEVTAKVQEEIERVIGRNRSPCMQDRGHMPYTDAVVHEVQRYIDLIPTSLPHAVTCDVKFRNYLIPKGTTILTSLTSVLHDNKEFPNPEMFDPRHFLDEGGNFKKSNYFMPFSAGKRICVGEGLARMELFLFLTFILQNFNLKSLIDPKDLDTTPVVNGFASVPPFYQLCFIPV

Mus musculus [28] = test: Time at which drug concentration stays above 3 uM in mouse at 400 mg/kg, po by UPLC-MS/MS method; format: ADME, organism-based; settings: in vivo; procedure, shortened: as §5
Liver [29] = test: Intrinsic clearance in mouse liver microsomes after 1 hr; format: ADME, microsome; procedure, shortened: as §2
Mus musculus [30] = test: Toxicity in mouse assessed as effect on behavior at 160 mg/kg, po administered for 3 days measured 2 times a day for 30 days; format: organism-based; settings: in vivo, 720 h; procedure, shortened: as §7
Mus musculus [31] = test: Toxicity in mouse assessed as effect on appearance at 400 to 600 mg/kg, po administered as single dose measured 2 times a day for 30 days; format: organism-based; settings: in vivo, 720 h
Procedure, shortened: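 Two groups of 5 healthy mice each received one oral dose, 400 or 600 mg/kg. Survival, appearance and behaviour were followed for 30 days. Non-toxic was defined as all 5 surviving with normal appearance and behaviour.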

[32] = Drug uptake in mouse serum at 400 mg/kg, po measured at 30 mins by UPLC-MS/MS method; format: ADME, organism-based; settings: read-out: Drug uptake; procedure, shortened: as §1

SMILES: CC(=O)O[C@H]1C[C@H]2[C@@H]([C@H](OC(C)=O)C[C@@H]3C[C@H](N)CC[C@@]32C)[C@@H]2CC[C@H]([C@H](C)CCCNCCCCNc3ccnc4cc(Cl)ccc34)[C@@]12C
- t1/2 (Mus musculus [1]): 23 min
- t1/2 (Liver [2]): > 60 min
- IC50 (Cytochrome P450 3A4 [3]): 1.1 µM
- Cmax (Mus musculus [4]): 7.8 µM
- concentration at 0.25 h [5]: 3.3 µM
- IC50 [6]: 10 µM
- inhibition [7]: Dose-dependent effect
- Cmax (Mus musculus [8]): 11.9 µM
- inhibition [9]: 66%
- Activity [10]: 88%
- IC50 (Cytochrome P450 3A4 [11]): 1.4 µM
- Time (Mus musculus [12]): > 45 min
- concentration at 1.5 h [13]: 4 µM
- concentration at 0.75 h [14]: 3.3 µM
- Stability (Plasma): > 85%
- concentration at 0.5 h [15]: 5.9 µM
- concentration at 0.75 h [16]: 3.1 µM
- IC50 [17]: 4.5 µM
- inhibition [18]: Dose-dependent effect
- Papp [19]: 24.6 ×10⁻⁶ cm/s
- CLH (Liver [20]): < 23 µL/min/mg
- t1/2 (Mus musculus [21]): 43 min
- Tmax (Mus musculus [22]): 22 min
- Activity (Mus musculus [23]): Non-Toxic
- solubility kinetic [24]: > 50 µg/mL
- Drug metabolism (Mus musculus [25]): Metabolite_Notdetected
- chromatographic logD [26]: 2.55
- concentration at 1 h [27]: 2.5 µM
- IC50 (Cytochrome P450 2C19): 5 µM
- Time (Mus musculus [28]): > 45 min
- CLH (Liver [29]): < 23 µL/min/mg
- Activity (Mus musculus [30]): Non-Toxic
- Activity (Mus musculus [31]): Non-Toxic
- concentration at 0.5 h [32]: 4 µM
